Reference: ChEMBL document CHEMBL3244270, “Nitrosoureidonucleosides” (1979)

Tests used:
Assay type in all cases: functional
[1] = Cytotoxicity against human Hep2 cells; conditions: HEp-2, read-out: ED50 (the source's name)
In short: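 H.Ep-2 cultures; ED50 taken as the concentration that holds growth of treated cells to 50% of untreated controls.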

L1210 [2] = assay: In-vivo antitumor activity against mouse L1210 cells at 100 mg/kg
In short: (§1)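 Leukemia L1210 in vivo; compound given as a single dose on day 1 only, with dose in mg/kg. Read-out is life span of treated versus control animals, expressed as T/C %.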

L1210 [3] = assay: In-vivo antitumor activity against mouse L1210 cells at 25 mg/kg; in short: as §1
L1210 [4] = assay: In-vivo antitumor activity against mouse L1210 cells at 200 mg/kg; in short: as §1
L1210 [5] = assay: Cytotoxicity against mouse L1210 cells; conditions: read-out: ED50 (the source's name)

Compound: CN(N=O)C(=O)N[C@H]1[C@@H](O)[C@H](n2cnc3c(N)ncnc32)O[C@@H]1CO
- EC50 [1]: > 60 µM
- T/C (L1210 [2]): 123%

Compound: CNC(=O)N[C@H]1[C@@H](O)[C@H](n2cnc3c(N)nc(Cl)nc32)O[C@@H]1CO
- EC50 [1]: > 50 µM

Compound: CNC(=O)N[C@H]1[C@@H](O)[C@H](n2cnc3c(N)ncnc32)O[C@@H]1CO
- EC50 [1]: > 60 µM

Compound: CNC(=O)N[C@H]1[C@@H](O)[C@H](n2ccc(N)nc2=O)O[C@@H]1CO
- EC50 [1]: > 60 µM

Compound: CN(N=O)C(=O)N[C@H]1[C@@H](O)[C@H](n2cnc3c(N)nc(Cl)nc32)O[C@@H]1CO
- EC50 [1]: > 50 µM

Compound: CN(N=O)C(=O)N[C@H]1[C@@H](O)[C@H](n2ccc(N)nc2=O)O[C@@H]1CO
- T/C (L1210 [3]): 110%
- EC50 [1]: > 50 µM

Compound: CN(N=O)C(=O)N[C@H]1[C@@H](O)[C@H](n2ccc(=O)[nH]c2=O)O[C@@H]1CO
- EC50 [1]: > 60 µM
- T/C (L1210 [2]): 122%

Compound: CNC(=O)NC[C@H]1O[C@@H](n2cnc3c(N)ncnc32)[C@H](O)[C@@H]1O
- EC50 [1]: > 60 µM
- T/C (L1210 [4]): 98%

Compound: CN(N=O)C(=O)NC[C@H]1O[C@@H](n2cnc3c(N)ncnc32)[C@H](O)[C@@H]1O
- EC50 [1]: 40 µM
- T/C (L1210 [4]): 106%

Compound: CN(N=O)C(=O)NC[C@H]1O[C@@H](n2ccc(=O)[nH]c2=O)[C@H](O)[C@@H]1O
- EC50 [1]: > 50 µM

Compound: CN(N=O)C(=O)NC[C@H]1O[C@@H](n2ccc(N)nc2=O)[C@H](O)[C@@H]1O
- EC50 [1]: > 50 µM

Compound: Cc1cn([C@H]2C[C@H](NC(=O)N(C)N=O)[C@@H](CO)O2)c(=O)[nH]c1=O
- EC50 (L1210 [5]): 1 µM
